Data: PMC9292928 (British Journal of Pharmacology, 2021)
“Also recorded” adds a separate entry of the source. Read-outs that look alike come from different tables or passages of the source.

How the values were obtained:
[1] = target: T1, concatenated human γ2–β2–α1–β2–α1 GABA receptor (Homo sapiens, UniProt P14867+P18507+P47870); test: Two-electrode voltage clamp, GABA-evoked currents in Xenopus oocytes; format: cell-based
Outline: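 Two-electrode voltage clamp used Xenopus oocytes expressing concatenated human γ2–β2–α1–β2–α1 receptors. GABA (15 μM) was applied three times with 7–12 min washout, and currents were normalised to the mean of the last two applications. Preincubation was 60 s. Per cent modulation came from a published equation, and the Hill equation fit gave Imax and EC50, n = 5.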

[2] = Plasma concentrations in experimental Scn1a+/− mice; format: in vivo, mouse
Outline: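 Acute cohorts (n = 5–10) were anaesthetised with isoflurane directly after the hyperthermia protocol, and whole blood was taken by cardiac puncture. Plasma was stored at −80°C. Subchronic cohorts received drug orally in chow, with plasma collected on P31 within 30 min of lights on. Clobazam pretreatment was 30 min and test compound pretreatment 45 min before the hyperthermia time point.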

[3] = tested on: 6‐Hz threshold test, Swiss male mice; test: 6-Hz threshold test; format: in vivo, mouse; settings: n = 12; for CC50 vs vehicle, 6-Hz threshold test: 45 min pretreatment
[4] = tested on: 168 GPCRs and 74 orphan GPCRs; test: Eurofins DiscoverX PathHunter β-arrestin GPCR screen; format: cell-based; settings: 3 μM
GPR55 [5] = target: T2, GPR55 (Homo sapiens, UniProt Q9Y2T6); test: Eurofins DiscoverX PathHunter β-arrestin GPCR screen, GPR55; format: cell-based; settings: 3 μM
T2 sequence (Q9Y2T6 whole entry): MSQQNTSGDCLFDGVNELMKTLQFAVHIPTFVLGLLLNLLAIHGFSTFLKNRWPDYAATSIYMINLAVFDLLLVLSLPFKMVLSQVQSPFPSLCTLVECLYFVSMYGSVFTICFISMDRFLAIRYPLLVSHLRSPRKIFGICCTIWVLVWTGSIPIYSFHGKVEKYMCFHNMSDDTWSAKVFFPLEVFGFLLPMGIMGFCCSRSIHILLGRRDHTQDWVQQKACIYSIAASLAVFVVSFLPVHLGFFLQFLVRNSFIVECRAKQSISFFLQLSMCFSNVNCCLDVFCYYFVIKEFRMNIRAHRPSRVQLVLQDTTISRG

[6] = tested on: hyperthermia‐induced seizures in Scn1a +/− mice; test: Hyperthermia-induced seizures in Scn1a+/− mice; format: in vivo, mouse; settings: for Effective (anticonvulsant) dose against hyperthermia-induced seizures: i.p.
Outline: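 Male and female Scn1a+/− F1 mice (congenic 129S6 heterozygotes × C57BL/6J), P14–16, got a single i.p. dose of vehicle or test compound, n = 12–18. Pretreatment time was set per compound from time-to-peak data (15–120 min), with matched vehicle controls. A rectal probe went in 15 min before, followed by 5-min acclimation. Core temperature was raised 0.5°C every 2 min until the first clonic convulsion with loss of posture, or to 42.5°C held 3 min. Thresholds were compared by log-rank Mantel–Cox.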

cannabinoid CB2 receptor = cannabinoid CB2 receptor (Homo sapiens, UniProt P34972); test: Eurofins DiscoverX PathHunter β-arrestin GPCR screen, CB2; format: cell-based; settings: 3 μM
cannabinoid CB2 receptor, sequence (P34972 whole entry): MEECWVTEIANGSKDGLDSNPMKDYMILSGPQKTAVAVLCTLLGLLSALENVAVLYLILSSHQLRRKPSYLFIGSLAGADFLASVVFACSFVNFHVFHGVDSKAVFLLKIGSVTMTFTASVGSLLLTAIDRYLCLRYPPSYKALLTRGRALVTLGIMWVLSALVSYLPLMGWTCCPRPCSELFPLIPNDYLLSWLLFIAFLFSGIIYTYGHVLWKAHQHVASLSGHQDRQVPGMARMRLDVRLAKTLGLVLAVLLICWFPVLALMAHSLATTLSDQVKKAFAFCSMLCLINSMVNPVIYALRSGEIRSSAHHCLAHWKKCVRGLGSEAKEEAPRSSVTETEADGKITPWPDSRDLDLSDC

human TRPV1 = human TRPV1 (Homo sapiens, UniProt Q8NER1); test: TRPV1 intracellular calcium assay; format: cell-based
human TRPV1, sequence (Q8NER1 whole entry): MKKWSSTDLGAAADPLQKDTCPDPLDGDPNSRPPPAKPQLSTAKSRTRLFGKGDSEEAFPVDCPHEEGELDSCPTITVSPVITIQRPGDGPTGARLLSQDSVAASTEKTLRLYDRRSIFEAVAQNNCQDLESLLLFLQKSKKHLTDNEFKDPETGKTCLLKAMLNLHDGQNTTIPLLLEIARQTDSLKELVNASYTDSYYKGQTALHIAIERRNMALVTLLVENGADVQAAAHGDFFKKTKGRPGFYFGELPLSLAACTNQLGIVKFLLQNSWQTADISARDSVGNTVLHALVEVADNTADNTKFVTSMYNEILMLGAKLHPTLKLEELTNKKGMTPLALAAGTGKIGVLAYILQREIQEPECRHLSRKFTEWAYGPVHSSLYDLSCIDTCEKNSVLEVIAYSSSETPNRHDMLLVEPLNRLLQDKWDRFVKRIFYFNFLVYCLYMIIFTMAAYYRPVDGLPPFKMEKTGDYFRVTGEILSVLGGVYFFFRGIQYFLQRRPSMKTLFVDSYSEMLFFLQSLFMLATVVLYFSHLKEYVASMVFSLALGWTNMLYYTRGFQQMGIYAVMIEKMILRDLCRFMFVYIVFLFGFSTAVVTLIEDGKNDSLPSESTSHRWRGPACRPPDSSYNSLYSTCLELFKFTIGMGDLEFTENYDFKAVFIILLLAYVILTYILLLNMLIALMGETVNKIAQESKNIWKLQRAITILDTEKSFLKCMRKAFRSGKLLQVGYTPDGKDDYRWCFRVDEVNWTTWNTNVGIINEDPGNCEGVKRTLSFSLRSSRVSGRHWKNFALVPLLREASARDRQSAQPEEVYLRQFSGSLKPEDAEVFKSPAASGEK

[7] = tested on: spontaneous GTCS and survival of Scn1a +/− mice; test: Spontaneous seizures; format: in vivo, mouse
Outline: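 Male and female Scn1a+/− mice were primed with one hyperthermia-induced seizure at P18. They were cooled on a pad to a 37°C core temperature at the onset of clonic convulsion. Test compound was then given subchronically in chow. Spontaneous GTCS were counted blind from continuous video over 60 h, and dosing continued to P30 for survival. Seizure-free proportion was analysed by Fisher's exact test; frequency by one-way ANOVA with Dunnett's test.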

GPR55 [8] = target: T2, GPR55; test: GPR55 ERK phosphorylation assay in HEK293 cells; format: cell-based; settings: for EC80 concentration for GPR55 activation (pERK): agonist alone
[9] = target: T1, concatenated human γ2–β2–α1–β2–α1 GABA receptor; test: GABAA receptor desensitization assay in Xenopus oocytes; format: cell-based; settings: 10 μM CBGA, 180-s preincubation, 1 mM GABA; 103 ± 3% without preincubation
cannabinoid CB1 receptor = cannabinoid CB1 receptor (Homo sapiens, UniProt P21554); test: Eurofins DiscoverX PathHunter β-arrestin GPCR screen, CB1; format: cell-based; settings: 3 μM
cannabinoid CB1 receptor, sequence (P21554 whole entry): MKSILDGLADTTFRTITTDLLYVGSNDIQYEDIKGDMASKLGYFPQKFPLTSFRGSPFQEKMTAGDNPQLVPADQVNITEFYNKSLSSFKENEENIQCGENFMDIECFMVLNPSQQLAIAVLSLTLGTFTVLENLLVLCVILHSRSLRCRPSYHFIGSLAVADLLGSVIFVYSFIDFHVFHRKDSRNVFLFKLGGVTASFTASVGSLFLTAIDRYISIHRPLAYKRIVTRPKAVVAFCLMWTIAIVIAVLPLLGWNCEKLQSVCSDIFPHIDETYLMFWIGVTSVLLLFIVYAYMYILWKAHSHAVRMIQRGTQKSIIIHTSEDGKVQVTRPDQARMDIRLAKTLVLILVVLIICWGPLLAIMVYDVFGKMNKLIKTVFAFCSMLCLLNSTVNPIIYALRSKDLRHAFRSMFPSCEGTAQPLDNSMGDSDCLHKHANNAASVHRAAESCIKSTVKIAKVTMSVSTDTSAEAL

[10] = ref Anderson, Low, et al., 2019; cited from earlier work
[11] = tested on: hyperthermia‐induced seizures in Scn1a +/− mice; settings: cited from earlier work
[12] = tested on: MES threshold test, Swiss male mice; test: Maximal electroshock; format: in vivo, mouse; settings: 300 mg·kg−1, 15 min prior, n = 12
Outline: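 Swiss male mice, n = 12; the positive control was given 15 min before shock. Corneal electroshocks were 60 Hz, 0.4 s, 0.5-ms rectangular pulses, starting at 50 mA. A blinded observer scored GTCS with full hindlimb extension (hindlimbs at 180° to torso).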

[13] = tested on: pentylenetetrazole (PTZ)‐induced seizures; settings: ref Hill et al., 2010; cited from earlier work
[14] = Solubility of dosing preparations; format: physicochemical; settings: for State of dosing preparation: ethanol:Tween 80:saline (1:1:18), 10 ml·kg−1, CBGV 100, CBDV 60, CBG 30 mg·kg−1; for Aqueous solubility: reason for not testing 100 mg·kg−1
Scn1a +/− mice = settings: ref Hawkins et al., 2017; Luszczki et al., 2003; Miller et al., 1986; cited from earlier work
MES‐induced seizures = settings: ref Hawkins et al., 2017; Luszczki et al., 2003; Miller et al., 1986; cited from earlier work
[15] = acute i.p., CBGA 30 mg·kg−1 + clobazam 1 mg·kg−1
[16] = 30 mg·kg−1 single i.p., Scn1a+/− mice P14–16
[17] = 100 mg·kg−1 single i.p., Scn1a+/− mice P14–16
[18] = over all doses tested, single i.p., Scn1a+/− mice P14–16
[19] = Scn1a+/− mice, ref Anderson et al., 2021

T1 sequence (P14867 28-456): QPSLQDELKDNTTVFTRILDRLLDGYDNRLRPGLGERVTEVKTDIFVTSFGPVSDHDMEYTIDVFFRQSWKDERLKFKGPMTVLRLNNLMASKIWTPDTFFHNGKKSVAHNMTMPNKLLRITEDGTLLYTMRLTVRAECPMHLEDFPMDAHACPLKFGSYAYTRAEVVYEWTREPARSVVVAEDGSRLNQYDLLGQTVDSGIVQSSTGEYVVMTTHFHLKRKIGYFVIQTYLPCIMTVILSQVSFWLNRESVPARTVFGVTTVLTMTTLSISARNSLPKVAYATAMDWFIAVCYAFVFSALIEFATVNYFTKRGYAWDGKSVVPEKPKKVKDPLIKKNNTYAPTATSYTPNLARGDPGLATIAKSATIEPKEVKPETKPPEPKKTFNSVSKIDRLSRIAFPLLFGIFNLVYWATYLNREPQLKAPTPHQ
T1 sequence (P47870 26-512): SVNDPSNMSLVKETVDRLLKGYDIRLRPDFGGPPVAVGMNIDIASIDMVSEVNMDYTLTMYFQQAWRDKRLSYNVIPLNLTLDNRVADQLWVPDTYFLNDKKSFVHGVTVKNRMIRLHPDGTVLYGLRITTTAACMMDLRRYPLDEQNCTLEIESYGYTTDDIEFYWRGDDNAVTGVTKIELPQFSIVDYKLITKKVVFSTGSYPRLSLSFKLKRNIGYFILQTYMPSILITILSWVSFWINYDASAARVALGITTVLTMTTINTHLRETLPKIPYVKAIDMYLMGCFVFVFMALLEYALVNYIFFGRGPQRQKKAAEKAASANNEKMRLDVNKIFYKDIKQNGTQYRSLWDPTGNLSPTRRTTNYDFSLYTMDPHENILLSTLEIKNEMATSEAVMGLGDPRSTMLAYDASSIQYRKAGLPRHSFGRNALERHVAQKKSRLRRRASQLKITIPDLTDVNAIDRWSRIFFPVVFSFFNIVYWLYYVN
T1 sequence (P18507 40-475): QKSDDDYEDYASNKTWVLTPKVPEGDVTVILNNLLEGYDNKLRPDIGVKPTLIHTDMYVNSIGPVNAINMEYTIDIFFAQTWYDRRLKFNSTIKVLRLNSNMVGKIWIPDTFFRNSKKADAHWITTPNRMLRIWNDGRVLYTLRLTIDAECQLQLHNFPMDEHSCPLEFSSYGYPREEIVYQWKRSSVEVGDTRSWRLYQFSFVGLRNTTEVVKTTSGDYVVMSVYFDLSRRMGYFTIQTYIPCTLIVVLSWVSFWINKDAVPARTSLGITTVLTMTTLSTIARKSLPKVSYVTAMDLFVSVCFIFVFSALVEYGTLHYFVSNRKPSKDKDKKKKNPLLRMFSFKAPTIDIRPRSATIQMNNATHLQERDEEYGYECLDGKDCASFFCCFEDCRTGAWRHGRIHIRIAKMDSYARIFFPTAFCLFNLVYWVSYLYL

CCCCCc1cc(O)c(C/C=C(\C)CCC=C(C)C)c(O)c1C(=O)O [CBGA, cannabigerolic acid]
Modulation of GABA-evoked currents at high concentration ([1]; 30 μM CBGA, GABA 15 μM): substantially reduced
EC50 ([1]; EC50, positive modulation of GABA-evoked currents, GABA 15 μM): 0.91 µM
Emax ([1]; read-out: Maximum modulation of GABA-evoked peak currents (E max)): 271 ± 40%
Plasma concentration of CBGA on cotreatment with clobazam [2, 15]: significantly increased
Plasma CBGA concentrations on cotreatment with clobazam ([2]; subchronic, chow): no effect
CC50 vs vehicle, 6-Hz threshold test ([3]; 10 mg·kg−1 i.p.): significantly lower
CC50 vs vehicle, 6-Hz threshold test ([3]; 30 mg·kg−1 i.p.): significantly lower
CC50 vs vehicle, 6-Hz threshold test ([3]; 100 mg·kg−1 i.p.): did not differ from vehicle
Agonist or antagonist activity at 242 GPCRs [4]: No agonist or antagonist activity
Agonist activity at GPR55 (GPR55 [5]): not an agonist
Temperature threshold for GTCS induced by hyperthermia vs vehicle [6, 16]: anticonvulsant; also recorded: significantly elevated
Temperature threshold for GTCS induced by hyperthermia vs vehicle [6, 17]: anticonvulsant
Effective (anticonvulsant) dose against hyperthermia-induced seizures ([6]; Scn1a+/− mice): 30 mg/kg
Temperature threshold for GTCS induced by hyperthermia vs vehicle [6, 18]: dose‐dependently increased
Effect at cannabinoid CB2 receptor (cannabinoid CB2 receptor): did not affect
IC50 (human TRPV1): 22 µM
Non-specific calcium influx (human TRPV1; 30 and 100 μM CBGA, wildtype and TRPV1-expressing cells): non‐specific increase in intracellular calcium
Agonist activity at TRPV1 (human TRPV1; calcium influx): did not display agonist activity
Spontaneous GTCS frequency ([7]; 2500 mg·kg−1 chow, oral subchronic, 60-h recording): significantly increased
Survival to P30 relative to controls ([7]; 1400 and 2500 mg·kg−1 chow, oral): did not differ
Proportion of mice experiencing GTCS during observation period ([7]; 1400 and 2500 mg·kg−1 chow, oral subchronic, 60-h recording): Neither dose of CBGA affected
IC50 (GPR55 [8]; IC50, inhibition of GPR55 activation, rounded value of the discussion): ~5 µM
IC50 (GPR55 [8]; IC50, inhibition of LPI-mediated GPR55 activity (pERK), LPI 4 μM (EC80)): 5.7 µM
IC50 (GPR55 [8]; IC50, inhibition of ML-186-mediated GPR55 activity (pERK), ML-186 0.45 μM (EC80)): 4.8 µM
Mode of antagonism at GPR55 (GPR55 [8]; ML-186 concentration–response curves with varying CBGA): non‐competitive antagonist
Peak GABA current after preincubation (percentage of GABA response) [9]: 31 ± 11%
Effect at cannabinoid CB1 receptor (cannabinoid CB1 receptor): did not affect
Brain penetration [10]: 2%
Brain–plasma ratio [10]: 0.02

CN1C(=O)CC(=O)N(c2ccccc2)c2cc(Cl)ccc21 [clobazam, reference compound]
Plasma clobazam concentrations on CBGA co-administration [2, 15]: did not affect
Temperature threshold for GTCS induced by hyperthermia vs vehicle ([6]; 1 mg·kg−1 single i.p., Scn1a+/− mice): significantly elevated
Spontaneous GTCS frequency ([7]; 80 mg clobazam·kg−1 chow, oral, 60-h recording): significantly reducing
Survival to P30 ([7]; clobazam 80 mg·kg−1 chow alone or plus CBGA 1400 mg·kg−1 chow): neither treatment had any effect
Proportion of mice displaying GTCS ([7]; clobazam 80 mg·kg−1 chow alone or plus CBGA 1400 mg·kg−1 chow, controls 63%): 35%

CCCCCc1cc2c(c(O)c1C(=O)O)C=CC(C)(CCC=C(C)C)O2 (stereo not drawn) [CBCA, cannabichromenic acid]
Effect against hyperthermia-induced seizures [11, 19]: anticonvulsant effects

CCCc1cc2c(c(O)c1C(=O)O)C=CC(C)(CCC=C(C)C)O2 (stereo not drawn) [CBCVA, cannabichromevarinic acid]
Effect against hyperthermia-induced seizures [11, 19]: anticonvulsant effects

CCCC(CCC)C(=O)O [valproic acid, reference compound]
Protection against seizure activity, 6-Hz threshold test ([3]; 300 mg·kg−1, 15 min prior): 100%
Protection against seizure activity, MES threshold test [12]: 100%

CCCc1cc(O)c2c(c1)OC(C)(C)[C@@H]1CCC(C)=C[C@@H]21 [Δ^9‐THCV, tetrahydrocannabivarin]
Temperature threshold for GTCS induced by hyperthermia vs vehicle ([6]; 3 mg·kg−1 single i.p., Scn1a+/− mice P14–16): proconvulsant
Effect against PTZ-induced seizures [13]: anticonvulsant effects

COc1ccc(S(=O)(=O)N2CCOCC2)cc1NC(=O)c1cc2c(s1)CCCC2 [ML‐186, reference compound]
EC80 concentration for GPR55 activation (pERK) (GPR55 [8]): 0.45 μM

CCCc1cc(O)c(C/C=C(\C)CCC=C(C)C)c(O)c1C(=O)O [CBGVA, cannabigerovarinic acid]
Temperature threshold for GTCS induced by hyperthermia vs vehicle [6, 17]: significantly elevated
Effective (anticonvulsant) dose against hyperthermia-induced seizures ([6]; Scn1a+/− mice): 100 mg/kg

CCCCCc1cc(O)c(C/C=C(\C)CCC=C(C)C)c(O)c1 [CBG, cannabigerol]
State of dosing preparation [14]: near solubility limits
Aqueous solubility [14]: poor aqueous solubility
Mice seizure free (protected from GTCS) ([6]; 0.3 mg·kg−1 i.p., n = 12–18 per group): four
Temperature threshold for GTCS induced by hyperthermia vs vehicle [6, 18]: Neither cannabigerol (CBG) nor cannabigerivarin (CBGV) affected thresholds

O=C1CC(=O)N(c2ccccc2)c2cc(Cl)ccc2N1 [N‐desmethylclobazam]
Plasma concentrations of N-desmethylclobazam on CBGA co-administration [2, 15]: reduced
Plasma concentrations of N-desmethylclobazam when clobazam combined with CBGA ([2]; subchronic, chow): significantly lower

C=C(C)[C@@H]1CCC(C)=C[C@H]1c1c(O)cc(CCCCC)cc1O [CBD, cannabidiol]
Effect against hyperthermia-induced seizures ([11]; 100 mg·kg−1, ref Anderson, Absalom, et al., 2019, Anderson et al., 2020, Kaplan et al., 2017): anticonvulsant

lysophosphatidylinositol [LPI, reference compound]
EC80 concentration for GPR55 activation (pERK) (GPR55 [8]): 4 μM

C=C(C)[C@@H]1CCC(C)=C[C@H]1c1c(O)cc(CCC)c(C(=O)O)c1O [CBDVA, cannabidivarinic acid]
Temperature threshold for GTCS induced by hyperthermia vs vehicle [6, 17]: significantly elevated
Effective (anticonvulsant) dose against hyperthermia-induced seizures ([6]; Scn1a+/− mice): 100 mg/kg

C=C(C)[C@@H]1CCC(C)=C[C@H]1c1c(O)cc(CCC)cc1O [CBDV, cannabidivarin]
State of dosing preparation [14]: near solubility limits
Aqueous solubility [14]: poor aqueous solubility
Temperature threshold for GTCS induced by hyperthermia vs vehicle [6, 16]: increase in GTCS temperature threshold

CCCc1cc(O)c(C/C=C(\C)CCC=C(C)C)c(O)c1 [CBGV, cannabigerivarin]
State of dosing preparation [14]: suspension
Temperature threshold for GTCS induced by hyperthermia vs vehicle [6, 18]: Neither cannabigerol (CBG) nor cannabigerivarin (CBGV) affected thresholds

Nc1nnc(-c2cccc(Cl)c2Cl)c(N)n1 [Lamotrigine]
Effect on seizures in Scn1a+/− mice (Scn1a +/− mice): proconvulsant
Effect against MES-induced seizures (MES‐induced seizures): anticonvulsant
